Calls of active or inactive are those of the source. The calls are words filed in the database; no cut-off is given here.
Key:
[1] = tested on: KB; experiment: Antiproliferative activity against human KB cells expressing human RFC, FRalpha and PCFT assessed as reduction of viable cells after 96 hrs in the presence of 200 nM folic acid; format: functional, cell-based
Summary of the method: (§1)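 Same 96 h CellTiter-blue proliferation set-up in folate-free RPMI/10% dFBS with 2 nM leucovorin. Run in parallel incubations that included 200 nM folic acid alongside the antifolate, to establish FR-dependent uptake.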

[2] = tested on: Mus musculus; experiment: Toxicity in human IGROV1 cells expressing human RFC, FRalpha and PCFT xenografted SCID mouse assessed as mortality at 25 to 40 mg/kg, iv administered on days 3, 7, […], […], and […] postimplantation; format: organism-based, IGROV-1; settings: in vivo
[3] = tested on: Mus musculus; experiment: Toxicity in human IGROV1 cells expressing human RFC, FRalpha and PCFT xenografted SCID mouse assessed as weight loss at 25 mg/kg, iv administered on days 3, 7, 11, 15, and 19 postimplantation measured on day 13; format: organism-based, IGROV-1; parameters: dose 25 mg/kg, route intravenous; settings: in vivo
Summary of the method: (§2)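 Female ICR SCID mice, 10 weeks old, on a folate-deficient diet from 24 days before implant. Bilateral subcutaneous IGROV1 tumour fragments (30–60 mg, by trocar); mice pooled, then randomised. IV dosing on days 3, 7, 11, 15 and 19. Mice weighed daily; tumours measured by caliper 2–3 times weekly; mice sacrificed at 1500 mg tumour burden. Weight-loss nadir and recovery recorded.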

[4] = tested on: KB; experiment: Antiproliferative activity against human KB cells expressing human RFC, FRalpha and PCFT assessed as reduction of viable cells after 96 hrs; format: functional, cell-based
[5] = target: T1, Proton-coupled folate transporter (Homo sapiens) (UniProt Q96NT5); experiment: Inhibition of human PCFT-mediated [3H]MTX uptake expressed in chinese hamster R2 cells at pH 6.8 […] relative to PMX; format: cell-based; settings: concentration not given here
T1 sequence (whole entry): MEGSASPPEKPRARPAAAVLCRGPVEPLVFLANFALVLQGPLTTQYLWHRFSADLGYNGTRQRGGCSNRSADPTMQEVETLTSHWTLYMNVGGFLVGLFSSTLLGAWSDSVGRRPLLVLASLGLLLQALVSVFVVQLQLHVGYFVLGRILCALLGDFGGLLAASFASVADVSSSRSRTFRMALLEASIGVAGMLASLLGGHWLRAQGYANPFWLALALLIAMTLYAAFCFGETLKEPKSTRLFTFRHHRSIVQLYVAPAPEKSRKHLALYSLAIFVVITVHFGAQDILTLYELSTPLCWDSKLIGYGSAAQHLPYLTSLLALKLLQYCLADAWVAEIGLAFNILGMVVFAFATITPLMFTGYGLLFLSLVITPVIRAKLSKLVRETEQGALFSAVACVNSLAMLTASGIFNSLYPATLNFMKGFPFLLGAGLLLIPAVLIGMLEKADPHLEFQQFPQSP

[6] = Antiproliferative activity against chinese hamster RT16 cells expressing human FRalpha assessed as reduction of viable cells after 96 hrs in the presence of 200 nM folic acid; format: functional, cell-based; settings: Cricetulus griseus, RT16, 96 h; summary of the method: as §1
[7] = tested on: IGROV-1; experiment: Antitumor activity against human IGROV1 cells expressing human RFC, FRalpha and PCFT xenografted in standard folate diet fed SCID mouse assessed as tumor growth inhibition at 25 to 40 mg/kg, iv administered on days 3, 7, […], […], and […] postimplantation; format: functional; settings: dose mg/kg 25-40
[8] = tested on: R2; experiment: Antiproliferative activity against chinese hamster R2 cells expressing human PCFT assessed as inhibition of colony formation after 10 to 14 days; format: functional, cell-based, Cricetulus griseus
[9] = tested on: Mus musculus; experiment: Toxicity in human IGROV1 cells expressing human RFC, FRalpha and PCFT xenografted SCID mouse assessed as weight loss at 25 mg/kg, iv administered on days 3, 7, 11, 15, and 19 postimplantation measured on day 8 post last treatment; format: organism-based, IGROV-1; parameters: dose 25 mg/kg, route intravenous; settings: in vivo
Summary of the method: (§3)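 Female ICR SCID mice (10 weeks old) were fed a folate-deficient or folate-replete diet from 24 days before implant. IGROV1 tumor fragments (30–60 mg) were implanted bilaterally s.c. by trocar, and mice were randomized. Dosing was i.v. on a Q4dx5 schedule (days 3, 7, 11, 15, 19). Mice were weighed daily to track weight-loss nadir and recovery.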

[10] = Antiproliferative activity against chinese hamster PC43-10 expressing human RFC assessed as reduction of viable cells after 96 hrs; format: functional; settings: Cricetulus griseus, PC43-10, 96 h
[11] = tested on: IGROV-1; experiment: Antitumor activity against human IGROV1 cells expressing human RFC, FRalpha and PCFT xenografted in SCID mouse assessed as tumor growth inhibition at 40 mg/kg, iv administered on days 3, 7, […], […], and […] postimplantation; format: functional
[12] = tested on: IGROV-1; experiment: Antiproliferative activity against human IGROV1 cells expressing human RFC, FRalpha and PCFT assessed as reduction of viable cells after 96 hrs in the presence of 200 nM folic acid; format: functional, cell-based; settings: IGROV-1, 96 h; summary of the method: as §1
[13] = Inhibition of GARFTase in chinese hamster R2 cells expressing human PCFT assessed as incorporation of [14C]glycine into [14C]formyl GAR in the presence of 4 uM azaserine; format: cell-based, Cricetulus griseus
[14] = tested on: Mus musculus; experiment: Toxicity in human IGROV1 cells expressing human RFC, FRalpha and PCFT xenografted SCID mouse assessed as reversible weight loss at 25 to 40 mg/kg, iv administered on days 3, 7, 11, 15, and 19 postimplantation; format: organism-based, IGROV-1; parameters: dose 25-40 mg/kg, route intravenous; settings: in vivo; summary of the method: as §2
[15] = tested on: R2; experiment: Antiproliferative activity against chinese hamster R2 cells assessed as reduction of viable cells after 96 hrs; settings: Cricetulus griseus, R2, 96 h
[16] = tested on: IGROV-1; experiment: Antiproliferative activity against human IGROV1 cells expressing human RFC, FRalpha and PCFT assessed as reduction of viable cells after 96 hrs; format: functional, cell-based; settings: IGROV-1, 96 h
[17] = tested on: R2; experiment: Antiproliferative activity against chinese hamster R2 cells expressing human PCFT assessed as growth inhibition in the presence of 320 uM AICA; format: functional, cell-based; settings: Cricetulus griseus
Summary of the method: (§4)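 R2/hPCFT4 cells were grown in folate-free RPMI with 25 nM leucovorin and 10% dFBS and exposed to antifolate for up to 96 h. Rescue co-incubations used thymidine (10 µM), adenosine (60 µM) and AICA (320 µM), alone or combined. Viability was read by CellTiter-blue.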

[18] = tested on: Mus musculus; experiment: Toxicity in human IGROV1 cells expressing human RFC, FRalpha and PCFT xenografted SCID mouse assessed as weight loss at 25 mg/kg, iv administered on days 3, 7, 11, 15, and 19 postimplantation measured on day 27 post last treatment; format: organism-based, IGROV-1; parameters: dose 25 mg/kg, route intravenous; settings: in vivo; summary of the method: as §3
[19] = target: T1, Proton-coupled folate transporter (Homo sapiens); experiment: Inhibition of human PCFT-mediated [3H]MTX uptake expressed in chinese hamster R2 cells at pH 5.5 by dixon plot analysis relative to PMX; format: cell-based; settings: concentration not given here
[20] = tested on: R2; experiment: Decrease in intracellular ATP concentration in chinese hamster R2 cells expressing human PCFT at 1 uM after 24 hrs by HPLC relative to control at pH 6.8; format: functional, Cricetulus griseus; parameters: scale not given: the % may be the effect or the level left
Summary of the method: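 R2/hPCFT4 CHO cells seeded in folate-free RPMI 1640 with 10% dialysed FBS and 25 nM leucovorin (pH 7.2). After 24 h, switched to the same medium buffered to pH 6.8 with 25 mM PIPES/25 mM HEPES. Drug at 1 µM, or vehicle (0.5% DMSO or H2O), for 24 h. Nucleotides extracted; ATP quantified by HPLC against vehicle control.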

[21] = tested on: R2; experiment: Antiproliferative activity against chinese hamster R2 cells expressing human PCFT assessed as growth inhibition in the presence of 60 uM adenosine; format: functional, cell-based; settings: Cricetulus griseus; summary of the method: as §4
[22] = tested on: Mus musculus; experiment: Toxicity in human IGROV1 cells expressing human RFC, FRalpha and PCFT xenografted SCID mouse assessed as weight loss at 40 mg/kg, iv administered on days 3, 7, 11, 15, and 19 postimplantation measured on day 10 post last treatment; settings: in vivo
[23] = tested on: IGROV-1; experiment: Antitumor activity against human IGROV1 cells expressing human RFC, FRalpha and PCFT xenografted in SCID mouse assessed as tumor growth inhibition at 25 mg/kg, iv administered on days 3, 7, […], […], and […] postimplantation; format: functional
[24] = Antiproliferative activity against chinese hamster R2(VC) cells assessed as reduction of viable cells after 96 hrs; settings: Cricetulus griseus
[25] = tested on: Mus musculus; experiment: Toxicity in human IGROV1 cells expressing human RFC, FRalpha and PCFT xenografted SCID mouse assessed as weight loss at 40 mg/kg, iv administered on days 3, 7, 11, 15, and 19 postimplantation measured on day 21; format: organism-based, IGROV-1; parameters: dose 40 mg/kg, route intravenous; settings: in vivo; summary of the method: as §2

Q: For `Nc1nc2[nH]c(CCCc3ccc(C(=O)N[C@@H](CCC(=O)O)C(=O)O)s3)cc2c(=O)[nH]1`, which IC50 [1] is on record?
A: The IC50 was > 1000 nM.

Q: And the Activity [2]?
A: Its Activity is “Non-toxic”.

Q: And the Activity [3]?
A: The Activity was 6.3%.

Q: What about the IC50 [4] of the same compound?
A: Its IC50 is 0.26 nM.

Q: And the inhibition [5]?
A: The inhibition was 18%.

Q: And the IC50 [6]?
A: Its IC50 is > 1000 nM.

Q: What about the T/C [7] of the same compound?
A: Its T/C is 67%.

Q: And the IC50 [8]?
A: Its IC50 is 1.4 nM.

Q: What about the Activity [9] of the same compound?
A: The Activity was “Non-toxic”.

Q: What about the IC50 [10] of the same compound?
A: Its IC50 is 101 nM.

Q: What about the T/C [11] of the same compound?
A: Its T/C is 14%.

Q: What about the IC50 [12] of the same compound?
A: Its IC50 is > 1000 nM.

Q: What about the IC50 [13] of the same compound?
A: The IC50 was 0.69 nM.

Q: And the Activity [14]?
A: The Activity was 2.7%.

Q: And the IC50 [15]?
A: The IC50 was 274 nM.

Q: And the IC50 [16]?
A: Its IC50 is 0.55 nM.

Q: And the Activity [17]?
A: The Activity was “inactive”.

Q: And the Activity [18]?
A: Its Activity is “Non-toxic”.

Q: What about the inhibition [19] of the same compound?
A: Its inhibition is 35%.

Q: What about the Activity [20] of the same compound?
A: Its Activity is 90%.

Q: And the Activity [21]?
A: The Activity was “inactive”.

Q: And the Activity [22]?
A: The Activity was “Non-toxic”.

Q: And the T/C [23]?
A: The T/C was 16%.

Q: And the IC50 [24]?
A: The IC50 was 288 nM.

Q: And the Activity [25]?
A: The Activity was 9.4%.

Source: ChEMBL document CHEMBL1833876 (J Med Chem, 2011)
